Most compounds without a hit are left out; they make up all but 2.5% or so of the library.
NR2E3 ag-1 – agonists of human NR2E3 nuclear receptor; inhibition of corepressor binding, % at 3.98 µM; CHO-S Gal4-NCOR/VP16-NR2E3 two-hybrid, luciferase; Q9Y5X4; AID 602229; 360,000 tested, 0.35% active;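 active = inhibition above the mean of all tested compounds plus 3 SD, cut at about 70% in these data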;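 note: 0% = DMSO with NR2E3 transfected cells and 100% = cells lacking NR2E3 construct; higher means lower luciferase signal from less NR2E3 corepressor binding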
NR2E3 ag-2 – agonists of human nuclear receptor NR2E3 | AID 2300 | 320,000 tested, 0.12% active | GST-NR2E3/biotin-RetCOR TR-FRET, 1536-well | Q9Y5X4 | inhibition of corepressor binding, % at 4.78 µM;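 active = percent inhibition above the cutoff of mean plus 3 SD of all tested compounds, set per screening campaign, cut at about 20% in these data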;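 note: 0% = DMSO wells and 100% = biotin wells as full block of FRET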
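Material: NR2E3–RetCOR corepressor complex / Amount: 1.35 nM GST-NR2E3 / Medium: Tris pH 7.5 / Compound: single nominal compound dose of 4.8 µM / Incubation: 5 h at 4 °C / Technique: TR-FRET, Eu(K)-anti-GST donor, streptavidin-D2 acceptor, ex 340, em 617/671 nm / Read-out basis: percent loss of FRET ratio relative to control wells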
GASC-1 inh – blocks human GASC-1 demethylase activity; GST-JMJD2C(1-420) H3K9me3 demethylation, DELFIA europium; inhibition, % at 2.35 µM; 330,000 tested, 0.069% active;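 active = more than half of a compound's replicate wells show inhibition beyond 50%, single wells judged on their own value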;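 note: signal counts dimethyl H3K9 product captured on neutravidin plate; 0% = median of DMSO wells and 100% = 0.3 times that DMSO median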
Target sequence (Q9H3R0 1-420 limits assumed): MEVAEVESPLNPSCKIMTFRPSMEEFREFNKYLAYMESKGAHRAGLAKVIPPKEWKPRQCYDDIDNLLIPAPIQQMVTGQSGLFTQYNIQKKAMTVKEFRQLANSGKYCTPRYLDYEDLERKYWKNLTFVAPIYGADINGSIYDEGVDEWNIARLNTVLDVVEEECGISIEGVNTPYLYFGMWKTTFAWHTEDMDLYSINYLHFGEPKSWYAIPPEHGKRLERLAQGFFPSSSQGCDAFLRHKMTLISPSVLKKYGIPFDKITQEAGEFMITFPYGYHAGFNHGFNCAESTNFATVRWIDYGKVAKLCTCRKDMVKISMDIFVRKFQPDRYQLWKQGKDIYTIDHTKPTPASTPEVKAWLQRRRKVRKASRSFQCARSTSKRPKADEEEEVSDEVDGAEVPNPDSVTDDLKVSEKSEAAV
ADAM17 inh – inhibitors of human ADAM17; P78536; 370,000 tested, 0.83% active; inhibition, % at 6.95 µM; recombinant ADAM17, EDANS/DABCYL FRET peptide cleavage;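 active = inhibition above the mean of compounds lying between control limits plus 3 SD, set per campaign, cut at about 8.5% in these data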;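 note: 0% = DMSO-only wells as the low control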
proKLK7 act – proKLK7 (human) activation, primary screen | purified proKLK7, EDANS-DABCYL substrate fluorescence; 100% is mature enzyme control, 0% vehicle | 370,000 tested, 0.9% active | P49862 | activation, % at 7 µM;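 active = activation above the mean of all tested compounds plus 3 SD, computed per campaign excluding outliers beyond control limits, cut at about 13% in these data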
Target sequence (P49862 whole entry, looked up): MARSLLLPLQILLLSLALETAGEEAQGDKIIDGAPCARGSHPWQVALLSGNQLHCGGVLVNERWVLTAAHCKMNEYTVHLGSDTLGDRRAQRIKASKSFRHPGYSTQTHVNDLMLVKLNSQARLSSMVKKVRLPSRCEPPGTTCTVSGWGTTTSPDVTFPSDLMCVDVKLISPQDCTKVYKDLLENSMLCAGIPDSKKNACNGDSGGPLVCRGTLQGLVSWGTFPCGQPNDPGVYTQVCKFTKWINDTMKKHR
ADAM10 inh – ADAM10 inhibition, QFRET primary screen; O14672; recombinant ADAM10, EDANS/DABCYL FRET peptide cleavage, 3 h; inhibition, % at 7 µM; 370,000 tested, 0.62% active;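 active = inhibition above a per-campaign cutoff equal to the mean of compounds falling between control-based bounds plus 3 SD, cut at about 20% in these data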;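 note: 0% = DMSO wells while the 100% control is not disclosed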
NR2E3 ag confirm – NR2E3 agonism confirmed in two-hybrid assay | AID 624378 | CHO-S mammalian two-hybrid NR2E3-NCOR, luciferase luminescence | 2,300 tested, 51% active | inhibition, % at 3.98 µM | shares compounds with NR2E3 ag-1;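 active = average inhibition above a cutoff equal to the mean inhibition of all tested compounds plus one SD, cut at about 70% in these data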;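 note: 0% = DMSO in NR2E3 cells and 100% = DMSO in cells lacking NR2E3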
GAL4-VP16 luc – GAL4-VP16 reporter inhibition in NR2E3 agonist counterscreen. shares compounds with NR2E3 ag-1. CHO-S GAL4-VP16 luciferase reporter, luminescence. inhibition, % at 3.98 µM. 2,300 tested, 29% active. AID 624379;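 active = mean inhibition above a cutoff equal to the average over all tested compounds plus one standard deviation, cut at about 70% in these data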;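 note: luciferase from a UAS reporter driven by GAL4-VP16 transactivation; 0% = DMSO with VP16-transfected cells and 100% = DMSO with cells lacking VP16; higher means less reporter light so more repression of VP16 activity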
* = called active by the depositor; i = inactive; x = no result shown.

SMILES	NR2E3 ag-1	NR2E3 ag-2	GASC-1 inh	ADAM17 inh	proKLK7 act	ADAM10 inh	NR2E3 ag confirm	GAL4-VP16 luc
N#C/C(=N\Nc1ccc(Cl)cc1)C(=O)c1ccccc1	99*	3	12	1	0	-6	100*	91*
CC1CCCCN1C(=O)Cn1nnc(-c2cccnc2)n1 (stereo unspecified)	-15	5	-4	-3	-1	-6	x	x
CCC(C)(C)n1nnnc1C(c1cc2cc(OC)c(OC)cc2[nH]c1=O)N1CCc2ccccc21 (stereo unspecified)	8	-1	-2	-33	-6	-114	x	x
CC1CN(C(=O)c2cc(S(=O)(=O)N(C)c3ccc(F)cc3)ccc2Cl)CC(C)O1 (stereo unspecified)	3	-2	12	-1	0	0	x	x
COc1ccc(C(O)c2nc(-c3cc(F)cc(Cl)c3)cs2)cc1 (stereo unspecified)	5	x	x	5	0	2	x	x
CC(=O)N1CCc2c(sc(NC(=O)CS(=O)(=O)c3ccc(F)cc3)c2C(N)=O)C1	-19	1	22	-25	0	-82	x	x
N#CCC[C@H]1CC[C@]2(CCCN(C(=O)C3CCCC3)C2)O1	x	x	x	3	0	5	x	x
COc1ccc(-c2c(NC(=O)c3ccco3)n(C)c3ccccc3c2=O)cc1	-7	5	6	-11	2	-30	x	x
CCC(c1nnnn1-c1c(C)cccc1C)N1CCN(c2ccc(C(F)(F)F)cc2[N+](=O)[O-])CC1 (stereo unspecified)	53	x	x	x	x	x	5	10
COc1ccc(C(=O)NCCCNC(=O)c2cccnc2)cc1Br	3	3	-2	2	5	5	x	x
Cc1ccc(-c2nnn(CC(=O)Nc3ccc(S(=O)(=O)N4CCC(C)CC4)cc3)n2)cc1	-3	0	0	6	0	7	x	x
COc1ccc(-c2ccc(C#N)c(SCC(=O)NCc3ccco3)n2)cc1OC	1	1	4	i	-12	i	x	x
C=CCNC(=O)COC(=O)c1ccc(Cl)c(S(N)(=O)=O)c1	18	2	0	-4	-1	2	x	x
CCCC[C@@H]1C=C(C(=O)O)[C@H](c2ccc(Cl)c(Cl)c2)N1S(=O)(=O)c1ccc(C)cc1	85*	x	19	3	0	7	33	37
Cc1ccc(C)c(-n2sc3ccc(F)cc3c2=O)c1	63	1	9	-5	1	1	-18	-17
COC(=O)[C@]1(Cc2ccccc2)NC=C(C(=O)c2ccc(F)cc2)[C@@H]1c1ccccc1	x	x	x	-1	1	-1	x	x
COc1ccc(CCNC(=O)c2cc3cc(Cl)ccc3nc2N)cc1OC	66	x	x	x	x	x	68	65
CN1CCN(C(=O)c2ccc(NS(=O)(=O)c3cccc([N+](=O)[O-])c3)cc2)CC1	-3	x	x	-2	-1	4	x	x
CS(=O)(=O)c1ccccc1C(=O)N1CCN(S(=O)(=O)c2ccc(C3CCCCC3)cc2)CC1	49	x	x	-5	0	-4	33	37
COCCCNC(=O)Cn1nc(Cc2ccncc2)c2ccccc2c1=O	x	x	x	-1	0	-5	x	x
O=C(c1ccccc1)c1ccc(Cn2cc(-c3ccccc3)nn2)cc1	64	-3	5	6	0	14	84*	64
OC[C@@H]1CN(Cc2cccc3ccccc23)C[C@H](n2cnc3c(NCc4ccco4)ncnc32)O1	53	x	x	-1	0	0	6	8
COc1cc(C[C@@H]2C(=O)OC[C@H]2Cc2ccc(OC)c(OC)c2)ccc1O	87*	1	7	3	-1	1	95*	81*
C=CC[C@H](CC(=O)N(CCO)Cc1ccccc1)C(=O)NC[C@H](OC(=O)[C@@H](CC=C)CC(=O)OC(C)(C)C)c1ccccc1	-21	x	1	3	1	12	x	x
Cc1ccc(CNc2nc(NCc3ccccc3)nc3ccsc23)c(C)c1	74*	x	x	1	0	2	68	45
SMILES	NR2E3 ag-1	NR2E3 ag-2	GASC-1 inh	ADAM17 inh	proKLK7 act	ADAM10 inh	NR2E3 ag confirm	GAL4-VP16 luc
COc1cc(C(Nc2ccccn2)c2ccc3ccc(C)nc3c2O)cc(OC)c1O (stereo unspecified)	-24	-2	9	x	x	x	x	x
CCOc1ccccc1N1C(=O)CC(Sc2n[nH]c(-c3ccccc3)n2)C1=O (stereo unspecified)	-1	2	3	-1	1	-6	x	x
Cn1cc(C(=O)c2ccc(Cl)cc2)cc1-c1nc2ccccc2n1C	49	0	-3	-1	1	12	36	42
CN(C)c1ccc(-c2cc3ccccc3c(=O)o2)cc1	-161	x	9	-29	3	-67	x	x
COc1ccc(CN(C(=O)c2oc3ccccc3c2C)C2CCS(=O)(=O)C2)cc1OC (stereo unspecified)	9	1	x	-4	0	-8	x	x
CN(Cc1nccs1)C(=O)c1cc(COc2cccc3cnccc23)on1	94*	-2	-16	-42	9	-127	81*	76*
COc1cc(/C=N/NC(=O)c2cccnc2)ccc1OS(=O)(=O)c1ccc(C)cc1	9	-3	1	0	0	3	x	x
CCC(C)(C)C(=O)O[C@H]1C[C@@H](C)C=C2C=C[C@H](C)[C@H](CC[C@@H]3C[C@@H](O)CC(=O)O3)[C@H]21	56	0	1	-3	1	3	86*	27
Cc1cn([C@@H](CCCCNC(=O)OC(C)(C)C)C(=O)NCCCCCCCCCCC(=O)N2CCN(C(=O)OC(C)(C)C)CC2)nn1	56	3	3	x	x	x	74*	64
Cc1cccc(N2CC(C(=O)Nc3nnc(SCC(=O)N4CCOCC4)s3)CC2=O)c1 (stereo unspecified)	-10	-1	10	-7	-1	-2	x	x
Cc1csc2c(N3CCN(C(=S)Nc4ccc(F)cc4F)CC3)ncnc12	90*	3	4	-2	0	3	97*	88*
Cc1nc(Nc2ccc(S(N)(=O)=O)cc2)sc1-c1ccccc1	-2	0	0	-25	1	-48	x	x
CCOc1ccccc1NC(=O)C(OC(=O)c1ccc(CC)cc1)c1ccccc1 (stereo unspecified)	17	-1	2	-2	0	-4	x	x
c1ccc(-c2ncc(-c3ccn[nH]3)s2)cc1	-133	1	7	-345	1	i	x	x

Source: PubChem
